B1: tRNA (parent)
chain: GUUCCGUUGGCGUAAUGGUAACGCGUCUCCCUCCUAAGGAGAAGACUGCGGGUUCGAGUCCCGUACGGAACG

Variants at the floor of the assay were thinned out.

Variants of B1 are the subject of the data set. As to the kind of experiment: yeast fitness relative to wild type (ratio to wild type); higher = fitter; tRNA-Arg(CCU), competitive growth, 37 C, YPD. In short, it runs like this:
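Genotype frequency changes were the basis for Darwinian fitness relative to wild type. The frequencies came from 100-nucleotide paired-end sequencing of gene amplicons from the start population and each end population of pooled yeast strains with tRNA-Arg(CCU) gene variants at the native locus. Competition ran in YPD at 37°C for 24 hours in six replicates, genotypes needed ≥ 100 starting reads, and estimates < 0.5 were set to 0.5.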
U26A G39A G41C: the yeast fitness was ≤ 0.5. As to G6A C33A A37C, the yeast fitness was ≤ 0.5. As to U26G C62G, the yeast fitness turned out to be 0.755.

As to U2C G23C C55G A69U, the yeast fitness is ≤ 0.5.

Take A15C U35C A42G G67U: the yeast fitness was ≤ 0.5.

Consider A21G C27U A69C, for which the yeast fitness was 0.781. Next, A57C A69G: 0.562. For the variant C11A C30G A45U C60A, the yeast fitness was determined as 0.537.

As to C4U U7A A36U, the yeast fitness is 0.567. Take A15U C27U A65U: the yeast fitness stood at 0.725. As for G6A C31U G63A, the yeast fitness was 0.582.

Take C46A C49A A70C: the yeast fitness was ≤ 0.5. Next, U28A A37G: 0.658; A15C U35A G50C A65C: 0.603; C22U C30A C49A C55A C62U C66U: 0.667. As for G10C C34U, the yeast fitness is 0.565. On to U26C C30G G41A C60G C62U G68A, for which the yeast fitness was ≤ 0.5.

Consider C31A A65C G67A, for which the yeast fitness was ≤ 0.5.

With A15U C27G, the yeast fitness amounted to 0.531. Next, G6C A40G A42G A57C C66U: ≤ 0.5; G6C U19C C22A U35C A69U: ≤ 0.5. With C22U C30G G50A the figure was ≤ 0.5; with C4U C29U G63A, 0.517; with C30G C33U, 0.555.

Turning to U2C C11U G68A, the yeast fitness amounted to 0.544. With G41C A43G U54A C66U the figure was ≤ 0.5; with G25C A43U A45G, 0.518. Next, U8A A57U: 0.502. For the variant U2A G6C G38A G68A, the yeast fitness was ≤ 0.5.

C5G C33A C34G G50A: the yeast fitness is ≤ 0.5. With C30G A42C the figure was 0.631.

Regarding G10C C46A G68C, the yeast fitness is 0.57. With U3C C33A C61G, the yeast fitness was 0.731. On to U7A A20G G23A U26G A65G C66G, for which the yeast fitness is ≤ 0.5. On to U16A A21U C24A G52A, for which the yeast fitness was ≤ 0.5. Next, U32A G52C C55U C61U C66U: ≤ 0.5; U2G G6A G25A A37U A40C: ≤ 0.5.

Turning to U2A U19G C29G, the yeast fitness was ≤ 0.5. Turning to U19C G38C C62G, the yeast fitness was ≤ 0.5. As to G12C U47C, the yeast fitness turned out to be 0.958. As to G17A C30A A57U G58A, the yeast fitness is ≤ 0.5. With G6A the figure was 0.965; with U2C A43U G44C, ≤ 0.5; with U8A G17A C22U, 0.607. In the case of U2A C5U G39C C60A, the yeast fitness was 0.541.

With A15U C29A C49G, the yeast fitness amounted to 0.634.

As for C4U G23A A40C U54A U59A, the yeast fitness is ≤ 0.5.

As to C30U G44A A65C, the yeast fitness came out at 0.553. Consider G38A C46A, for which the yeast fitness was 0.993.

Consider U3A C4U U7A C24U C61A C62G A65G, for which the yeast fitness was ≤ 0.5. As to U7G G18A G48A, the yeast fitness is ≤ 0.5. For the variant G6C C29G C30U G51C C66A, the yeast fitness came out at 0.686. As for U13A C27G A43C A45U U64C, the yeast fitness came to 0.582.

On to C22A C29A A43U, for which the yeast fitness was ≤ 0.5. C5U U26G C33G G50C: the yeast fitness is ≤ 0.5.

Turning to A15G A36C U47A G48C U54G A65C, the yeast fitness was ≤ 0.5. As for C5A G12C C34U, the yeast fitness is ≤ 0.5.

Regarding G17C U19C A40G U47G, the yeast fitness was ≤ 0.5. With U8C C24A the figure was 0.616. Next, C11U C29G C33U: ≤ 0.5. Regarding G10A C55G, the yeast fitness is 0.605.

In the case of C5U G50A G63A, the yeast fitness amounted to 0.608. With A36U C49G U54C the figure was 0.66. Consider C4G G18C A37C A57C, for which the yeast fitness is ≤ 0.5. Take A21C A43G G58C: the yeast fitness was ≤ 0.5. On to C5U U8C A20G C30A G68U, for which the yeast fitness was ≤ 0.5. With A21C G58C the figure was 0.84; with C62G C66G, 0.553; with G39A G48A, 0.94.

In the case of C11U A70G, the yeast fitness is 0.978. For the variant C5A C60U A65C, the yeast fitness is ≤ 0.5. Next, C11A U47G: 0.542; C5U C27G U35G G44A: ≤ 0.5. On to C5G C11G A20C C33U C34U, for which the yeast fitness was ≤ 0.5.

Take G10A A45U U53G: the yeast fitness was ≤ 0.5. Regarding A20C C34G C66U, the yeast fitness was ≤ 0.5. With A40U G50A, the yeast fitness was 0.801.

As for C27U A65U A70C, the yeast fitness came out at 0.607.

C4U U26A G38A G63C: the yeast fitness is ≤ 0.5.

For G9C U32C A36G G52A, the yeast fitness is ≤ 0.5. With G12A C30A C31G U54G the figure was ≤ 0.5; with C4U A14C G39C, ≤ 0.5; with C22U C30A A42C G58A, ≤ 0.5. With U8C A20C G51A the figure was ≤ 0.5.

As to A42G U54G, the yeast fitness was determined as 0.562. With A20C U26C C30U C61A the figure was ≤ 0.5; with U3C A37C C49G, ≤ 0.5. With G6C A57C A65U the figure was ≤ 0.5; with C24G U26A C33U U54A, 0.609; with A36G G48C C60A, ≤ 0.5.

Regarding G10C C34A A40G G68C, the yeast fitness was ≤ 0.5. Next, A40U C55A: 0.584; U2C G25A A42U: 0.561; A15C G17A G18A A36C C55U: ≤ 0.5. Consider G25A C55G U59A G63A, for which the yeast fitness was ≤ 0.5. With C11A C29G G44A G56C C62A G67C the figure was ≤ 0.5; with U2C A15U C30G C55U, 0.666; with U3G C11U A21U G44C A57U, ≤ 0.5.

For the variant U2G C29G G44C C49G A57U, the yeast fitness is ≤ 0.5. As for G6A C49U G58A A69C, the yeast fitness came to 0.605. With C5A C11G C61G the figure was 0.502; with G10A A14G C34G, ≤ 0.5; with C55A U59C, 0.647.

Consider U7A U59C, for which the yeast fitness was 0.662.

On to A14U C30G, for which the yeast fitness is 0.516. Next, U8A C22G C55G: 0.651; A14G G17C G39A A69C: ≤ 0.5. With U8C C27U C31A the figure was 0.56; with A40G C62A, 0.641; with C4A U8C A14U A20C U28G, 0.54.

On to C29G C49A A70C, for which the yeast fitness turned out to be 0.538. Next, G10C C27G C30G G48C A65C: ≤ 0.5; U32C A40G C62G G68A A69C: ≤ 0.5; C30U C31A A40U G56A: ≤ 0.5. With C30U G39A A40G G67A, the yeast fitness is ≤ 0.5. With C27A A37C G68A the figure was ≤ 0.5; with G25A C31U A43C A57C, ≤ 0.5; with C5G U19C U32C, 0.766. Regarding C5G U32A G48C C62U, the yeast fitness was ≤ 0.5. With C27U G39C, the yeast fitness was found to be 0.613. With U7A U8C G9A C33U the figure was ≤ 0.5; with C11U U19C A20U A42C A65C A69U, ≤ 0.5. With G9C U19G the figure was 0.502; with U2C C34G U59A, ≤ 0.5; with G6A G17A C27U C33A A37C, ≤ 0.5. Next, U7G U59A: 0.754; U3C G50A A57G: 0.632; C24U G51A G58A G67A: ≤ 0.5.

In the case of A15G C22G A36U A40G U59A, the yeast fitness was ≤ 0.5.

Regarding U26C A40G, the yeast fitness came out at 1.03. With A36C A37G G56A the figure was ≤ 0.5; with C22U U28A C33G G58A C66U, ≤ 0.5. Next, G10A A21G U28C: ≤ 0.5. C22G G23C: the yeast fitness was 0.779.

For the variant U8A A37G G41C A43U, the yeast fitness was ≤ 0.5. Next, A37C G44C: 0.758. With C27G C30G A40G C49A A65U the figure was ≤ 0.5; with G12A A20C U28C, 0.664.

Turning to G6C U7A C34U C61U, the yeast fitness is 0.658. Next, A36G G44A: 0.978; G38C G50A U64C: 0.832. Next, G41C G44C C55A: 0.563. With C11U G12A the figure was 0.998; with C4A A14U C30A G67C, ≤ 0.5. On to C33G C34U G38C U47A, for which the yeast fitness came to 0.517. With U3G A45G A65G the figure was 0.729; with U8C C27U C62U, 0.736.

Take U7G A42G: the yeast fitness was determined as 0.837. On to C29U A40U G56C, for which the yeast fitness was 0.552. C31U G39A G44A C61U: the yeast fitness is ≤ 0.5. With G44A A45G G51C C66U A69C the figure was 0.576; with C22U G25A A65U, 0.687. With A42G C55U A65C the figure was 0.535; with C46U U54C A69C, 0.778. U2A A37C: the yeast fitness was determined as 0.833. Take C27G G41A C49G G56C: the yeast fitness was ≤ 0.5. Turning to A14U G44C G51A G63A A70U, the yeast fitness was ≤ 0.5. Regarding U28G U32A G38C A65C G67C, the yeast fitness was ≤ 0.5. Next, U26C C46G: 0.894. With C5U U26G G58A the figure was 0.924; with A20C C34A G63C, ≤ 0.5. Next, A37C G63C A69C: ≤ 0.5; G17A A21G C49U C60A G63A: 0.529. Regarding A42G A45U, the yeast fitness turned out to be 0.952. Regarding A15U U32A G50A G51A G56C C61G C62U, the yeast fitness was ≤ 0.5.

In the case of C5G G23C, the yeast fitness came to 0.695.

For G25A U47C G56C C60U A70U, the yeast fitness is ≤ 0.5.

Values taken from the RNAGym collection of RNA variant scans (doi:10.1126/science.aae0568).
